Bioassay records: PubChem, several laboratories
RAM network inh = inhibitors of the yeast RAM network, primary screen, dse1pr::URA3 reporter, 5-FOA selection; S. cerevisiae dse1pr::URA3 reporter, 5-FOA growth OD615, 2 d; analog-sensitive cbk1-as2 kinase mutant strain; inhibition, % at 50 µM; actives 1.8% (n = 190,000);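 active means inhibition above a set limit, 3 SD over mean compound inhibition, cut at about 8.4% in these data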;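 further: inhibition rescues growth on 5-FOA so higher OD means more RAM inhibition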
SDO1 yeast rescue = growth rescue of sdo1-depleted yeast, primary screen, S. cerevisiae, bone marrow failure model | actives 0.21% (n = 140,000) | z-score at 10 µM | S. cerevisiae sdo1-depleted JHY4D growth rescue, OD600 30 h; stronger effect = higher value; pdr5 snq2 efflux-pump mutant strain;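 active means z-score above 3 at both the 24 hr and the 30 hr optical density reads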
BB579 growth dn = growth inhibitors of yeast BB579 in restrictive medium, primary screen, yeast lifespan-shortening project, S. cerevisiae. actives 0.51% (n = 140,000). AID 804, 2007. inhibition, % at 10 µM. OD615, 48 h;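 active means inhibition above a set limit, 3 SD over the mean compound inhibition, cut at about 44% in these data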
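Test system: S. cerevisiae DeaD strain BB579 yeast; Medium: restrictive CSMM-D medium; Compound: one dose, 10 µM compound with 0.25% DMSO; Incubation: 4 h cell preincubation, 48 h compound exposure, 30 °C humidified; Signal: OD at 615 nm; Benchmarks: amphotericin B at 10 µg/mL as positive control.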
Yeast life ext = compounds extending yeast replicative lifespan, primary screen, S. cerevisiae, OD615; S. cerevisiae growth with nicotinamide; deaD strain in restrictive glucose medium; inhibition of the nicotinamide effect, % at 10 µM; actives 0.68% (n = 130,000); AID 775, 2007;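 active means inhibition above a set limit, placed 3 SD over the median of all compounds, cut at about 26% in these data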
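Test system – modified budding yeast, DeaD strain · Compound – single dose 10 µM compound, 0.25% DMSO · Times – culture preincubation 4 h, compound exposure 48 h, both 30 °C · Detection – optical density (absorbance) at 615 nm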
RAM 5-FOA = 5-FOA growth of efflux-deficient control yeast, dose response, counter-screen for RAM network inhibitor project, S. cerevisiae, OD615. shares compounds with RAM network inh. S. cerevisiae efflux-deficient reporter strain, 5-FOA growth OD615, 2 days. max inhibition, %. 1,200 tested, under 10 active. AID 1305, 2008; call rule not given here
Numbers stand for hits; – = inactive; · = no result shown. Compounds with a hit are over-represented: about 2.7% of the library has one in this group of screens.

SMILES | RAM network inh | SDO1 yeast rescue | BB579 growth dn | Yeast life ext | RAM 5-FOA
Nc1[nH]nc2nc3ccccc3cc12 | – | · | · | · | ·
O=[N+]([O-])c1ccc(C2Nc3cccc4cccc(c34)N2)cc1 | 12 | – | – | – | –
COC(=O)C(C)Sc1nc(NCc2ccccc2)nc(N(C)C)n1 (stereo not drawn) | – | · | · | · | ·
CC(C)OCC1CC(CC(=O)NC(=S)Nc2cccc([N+](=O)[O-])c2)C(=O)O1 (stereo not drawn) | – | – | – | · | ·
COc1ccc(C(=O)n2nnc3ccccc32)cc1OC | – | – | – | – | ·
COc1ccc(CNC(=O)c2csc(Cc3ccccc3)n2)cc1 | – | – | – | – | ·
COC(=O)c1ccc(-c2ncc(-c3cccc4ccccc34)o2)cc1 | 13 | – | – | · | –
COc1cc(NC(=O)CSCc2cnn(-c3ccccc3)c2-n2cccc2)cc(OC)c1 | 20 | – | – | – | –
Cc1cc(C)c(OC2(c3ccccc3)OC(=O)c3ccccc32)c(C)c1 (stereo not drawn) | 12 | – | – | – | –
CC(C)COc1ccc(/C=C2/Sc3ccccc3C2=O)cc1 | 21 | – | – | – | –
COc1ccccc1/C=C/C(=O)OCC(=O)Nc1ccccc1Sc1ccccc1 | 15 | – | – | – | –
CC(=O)NC(c1cccc([N+](=O)[O-])c1)c1c(OC(C)=O)ccc2ccccc12 (stereo not drawn) | – | – | – | · | ·
CC(C)CNc1cc(=O)n(C)c(=O)n1C | – | – | – | – | ·
CCCOC(=O)c1ccc(Oc2c(-c3ccc(OCC)cc3O)n[nH]c2C)cc1 | 15 | – | – | – | –
O=C(NCc1ccco1)c1ccc2c(=O)n(-c3ccccc3)c(=S)[nH]c2c1 | – | – | – | – | ·
O=[N+]([O-])c1ccc(/C=N/NC(=S)Nc2ccccc2C(F)(F)F)o1 | – | – | – | – | ·
N#Cc1c(-c2ccc(Cl)cc2)ccn2nc(CCC(=O)O)nc12 | – | – | – | – | ·
Clc1ccc(-c2csc(N3CCC(c4ccccc4)C3)n2)cc1 (stereo not drawn) | 14 | – | – | – | –
Clc1cccc(CNc2nnnn2-c2ccccc2)c1 | – | – | – | – | ·
COc1ccc(C(=O)/C(=C/c2cccs2)c2nc3ccccc3o2)cc1 | – | – | – | – | ·
CCN(c1ccccc1)S(=O)(=O)c1ccc(Cl)c(C(=O)NCCc2ccc(OC)cc2)c1 | 12 | – | – | – | –
CC(C)=CCC/C(C)=C/Cc1c(O)ccc(C(=O)/C=C/c2ccc(O)cc2)c1O | 15 | – | – | – | –
Cn1nc(C(F)(F)F)c(/C=N/OC(=O)c2ccccc2Cl)c1SCc1ccc(Cl)cc1 | 16 | – | – | – | –
COc1ccc(-c2nnc(SC(C)C(=O)Nc3cccc(Cl)c3)o2)cc1 (stereo not drawn) | 15 | – | – | – | –
C=CCN1C(=O)/C(=C/c2ccc(OC(C)=O)c(OCC)c2[N+](=O)[O-])SC1=S | 12 | · | · | · | –
SMILES | RAM network inh | SDO1 yeast rescue | BB579 growth dn | Yeast life ext | RAM 5-FOA
O=C(/C(=N/N=C/c1ccc(O)c(O)c1O)c1ccccc1)c1ccccc1 | 17 | – | 95 | – | –
COc1cc(OC)cc(C(=O)N[C@H](C(=O)OCC(=O)Nc2ccc(OC)c(OC)c2)C(C)C)c1 | – | · | · | · | ·
O=C1C(c2ccncc2)=C(O)c2ccccc21 | – | – | – | – | ·
COc1ccc(NS(=O)(=O)c2ccc3oc(SCc4ccc(F)cc4)nc3c2)cc1 | 13 | – | – | – | –
CCOC(=O)c1sc(NC(=O)c2cccs2)cc1C | – | – | – | – | ·
O=C(COC(=O)CNS(=O)(=O)c1c(Cl)cccc1Cl)Nc1ccccc1Sc1ccccc1 | – | – | – | – | ·
COC(=O)C1CCN(c2cc(=O)n(-c3ccc(OC)cc3)c(=O)[nH]2)CC1 | – | – | – | – | ·
CCCCOc1ccc(/C=C2/Sc3ccccc3C2=O)cc1 | 17 | – | – | – | –
Cc1cccc(C)c1NC(=O)COC(=O)c1nonc1N | – | – | – | – | ·
O=C(Nc1ccn(Cc2cccc3ccccc23)n1)c1cccnc1 | 12 | · | · | · | –
Cc1ccc(S(=O)(=O)Cn2nnnc2CN(Cc2ccco2)Cc2cccs2)cc1 | 12 | – | – | – | –
CCCCCOC(=O)c1[nH]c2c(c1C)C(=O)CC(c1ccco1)C2 (stereo not drawn) | – | – | – | – | ·
O=C(NCc1ccco1)c1ccc2ccccc2n1 | – | · | · | · | ·
O=C(CNS(=O)(=O)c1ccccc1)OCC(=O)c1ccc(OC(=O)c2ccccc2)cc1 | – | – | – | – | ·
CCN(CC)S(=O)(=O)c1cc(C(=O)OCC(=O)Nc2cccc(Br)c2)ccc1F | 15 | – | – | – | –
CCOC(=O)c1cc(-c2ccccc2)sc1NC(=O)COC(=O)c1cccc(S(N)(=O)=O)c1 | – | · | · | · | ·
COc1ccc(-c2nc(-c3ccc(O)cc3O)cs2)cc1OC | 12 | · | · | · | –
COc1cccc(/C=C/C(=O)OCC(=O)Nc2cc(C(F)(F)F)ccc2Cl)c1 | 12 | – | – | – | –
C=CCn1c(-c2cccn(Cc3ccc(Cl)cc3)c2=O)n[nH]c1=S | 13 | – | – | – | –
Cc1cccc(C)c1OC1(c2ccccc2)OC(=O)c2ccccc21 (stereo not drawn) | 12 | – | – | – | –
COCCCNC(=O)c1ccc(Cn2c(=O)c3ccccc3n(Cc3ccc(C)cc3)c2=O)cc1 | 12 | – | – | – | –
CN(CCC#N)C(=O)COc1ccc(Br)cc1Cl | – | · | · | · | ·
Cc1cccc(OCCn2nc(C(=O)O)c3ccccc3c2=O)c1 | – | – | – | – | ·
Cc1ccc(C(=O)Nc2ccc(S(=O)(=O)N3CCN(C)CC3)cc2)cc1 | – | – | – | · | ·
CCOc1cccc(CNCCO)c1OCc1ccc(Cl)cc1Cl | – | – | – | – | ·
SMILES | RAM network inh | SDO1 yeast rescue | BB579 growth dn | Yeast life ext | RAM 5-FOA
Cc1ccc(N=C(NOCc2ccc(Cl)cc2Cl)c2nonc2N)c(C)c1 | 13 | – | – | – | –
CCCCn1c(NS(=O)(=O)c2ccc(C)cc2)c(S(=O)(=O)c2ccccc2)c2nc3ccccc3nc21 | 12 | – | – | – | –
CCOC(=O)c1c(-c2cccc([N+](=O)[O-])c2)csc1NC(=O)CCCOc1ccccc1 | 14 | – | – | – | –
COc1ccc(-c2ccc(-c3noc(-c4ccccc4C)n3)c(OC)n2)cc1 | 16 | – | – | – | –
O=C(Nc1ccccn1)NC12CC3CC(CC(C3)C1)C2 | – | – | – | – | ·
CC(=O)OCCCNc1cc(Sc2ccc(Cl)cc2)c2nonc2c1[N+](=O)[O-] | 12 | – | – | – | –
